This is an account of results in article PMC7655718 (The Journal of antibiotics, 2020).

Assay [1] has as its system A. baumannii ATCC 19606 (type strain, Ab06). Put plainly: MIC and MBC. Format: cell-based, Acinetobacter baumannii. The following applies: for MIC Ab06: A. baumannii ATCC 19606 (type strain). The gist of the method:
(§1)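 Compounds dissolved in DMSO at 2 mg/mL. Overnight blood-agar colonies were suspended in PBS to 0.5 McFarland, then diluted in Mueller Hinton broth to about 1x10^6 cfu/mL with resazurin (1:1000 of 0.1% w/v stock). Twofold DMSO dilutions were added 1:40, giving 50 to 0.4 μg/mL at 2.5% DMSO. Incubation was 35 °C for 16-20 h. Blue/non-turbid wells counted as inhibited, pink/turbid as grown.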

For assay [2], the system named is B. subtilis ATCC 6623 (Bs). Put plainly: MIC, microdilution with resazurin. Format: cell-based, Bacillus subtilis. To be noted: Bacillus subtilis, ATCC6623, read-out: MIC Bs.
In assay [3] the test system is S. aureus ATCC 25923 (Sa23). Put plainly: MIC, microdilution with resazurin. Type of assay: cell-based. To be noted: Staphylococcus aureus, ATCC25923, read-out: MIC Sa23. The gist of the method:
as §1

Assay [4] concerns S. epidermidis 700296 (Se). Put plainly: MIC, microdilution with resazurin. Type of assay: cell-based. The following applies: Staphylococcus epidermidis, read-out: MIC Se. A digest of the protocol:
as §1
(In general: In broth dilution the organism is exposed to a series of concentrations in liquid medium.)

Assay [5] relates to S. aureus ATCC 33592 (Sa92). Put plainly: MIC, microdilution with resazurin. Format: cell-based. To be noted: Staphylococcus aureus, ATCC33592, read-out: MIC Sa92. A digest of the protocol: as §1
Assay [6] relates to S. aureus BAA-2312 (Sa12). The experiment in a line: MIC, microdilution with resazurin. Format: cell-based. To be noted: Staphylococcus aureus, BAA2312, read-out: MIC Sa12. The gist of the method:
as §1

Assay [7] concerns S. aureus ATCC 33591 (Sa91). Put plainly: MIC, microdilution with resazurin. Format: cell-based. To be noted: Staphylococcus aureus, ATCC33591, read-out: MIC Sa91. A digest of the protocol: as §1
Assay [8] deals with S. aureus ATCC 700699 (Sa99). Put plainly: MIC, microdilution with resazurin. Format: cell-based. The following applies: Staphylococcus aureus, ATCC700699, read-out: MIC Sa99. A digest of the protocol:
as §1

In assay [9] the test system is A. baumannii ATCC 747 (Ab47). The experiment in a line: MIC, microdilution with resazurin. Format: cell-based, Acinetobacter baumannii. The following applies: for MIC Ab47: A. baumannii ATCC 747; for MIC: Acinetobacter baumannii, ATCC747, read-out: MIC Ab47. The gist of the method: as §1
The test system of assay [10] is A. baumannii ATCC BAA-1605 (Ab05). Put plainly: MIC, microdilution with resazurin. Format: cell-based, Acinetobacter baumannii. A digest of the protocol:
as §1

Another assay relates to A. baumannii ATCC 19606. The experiment in a line: Time kill assay. Format: cell-based, Acinetobacter baumannii. To be noted: 4xMIC; for time kill effect: 24 hours at 35 °C. The gist of the method:
(§2)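 Growth curves by optical density set the log phase. Log-phase bacteria (about 2 h shaking in Mueller Hinton broth II) were diluted in warm broth to about 3x10^6 cfu/mL. They were exposed to compound at 4xMIC (other multiples where indicated), in triplicate, at 35 °C. Colistin (A. baumannii) or vancomycin (S. aureus) and DMSO were included. Samples at 0, 2, 4, 6, 8, 10, 12 and 24 h were counted by drop plate on blood agar (18-24 h, 35 °C). Log cfu/mL was plotted against time.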

The test system of assay [11] is S. aureus ATCC 33599 (MRSA). The experiment in a line: BacLight membrane permeability assay. Format: cell-based, Staphylococcus aureus. The following applies: versus positive control vancomycin.
The subject of assay [12] is S. aureus ATCC 25923 biofilm formation. The experiment in a line: Biofilm inhibition assay. Type of assay: cell-based, Staphylococcus aureus. The following applies: 2xMIC, MIC and 0.5xMIC concentrations, 24 hours. The gist of the method:
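Blood-agar culture was suspended in PBS (0.5 McFarland), then diluted 1:100 in yeast extract casamino acid broth (about 1x10^6 cfu/mL). Compound at 2xMIC, MIC and 0.5xMIC was added before biofilm formation, in triplicate, with broth-only and bacteria+DMSO controls. Incubation was 35 °C for 24 h. Wells were PBS-washed, dried, stained with 0.1% crystal violet, solubilised in 33% acetic acid and read at 620 nm. % inhibition = [1−(ODcompound−ODbroth)/(ODdmso−ODbroth)]×100, from mean and SD.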

Assay [13] concerns tested Gram-positive bacterial strains. Put plainly: MIC, text summary over tested Gram-positive strains. Format: cell-based.
Assay [14] concerns S. aureus ATCC 25923 preformed biofilm. Put plainly: Biofilm destruction assay. Type of assay: cell-based, Staphylococcus aureus. The following applies: 2xMIC. The gist of the method:
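Biofilm was first grown in 96-well plates for 24 h at 35 °C and washed with PBS to remove unadhered cells. Fresh yeast extract casamino acid broth was added with compound at 2xMIC, MIC or 0.5xMIC, or DMSO, in triplicate, plus broth-only wells. Incubation was 35 °C for 24 h. Crystal violet was stained, solubilised and read at 620 nm. % destruction = [1−(ODcompound−ODbroth)/(ODdmso−ODbroth)]×100, from triplicate means.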

Assay [15] deals with human embryonic kidney cell line (HEK293). The experiment in a line: Toxicity against HEK293 cell line. Type of assay: cell-based. The following applies: HEK293 IC50 over MIC; as high as.
Assay [16] concerns S. aureus ATCC 33599 (MRSA). The experiment in a line: MIC and MBC. Type of assay: cell-based, Staphylococcus aureus. Further details: MBC as multiple of the MIC: unit not given beside the values. The gist of the method: as §1
For assay [17], the system named is S. aureus ATCC 33599 (MRSA). Put plainly: Time kill assay. Type of assay: cell-based, Staphylococcus aureus. A digest of the protocol: as §2
Assay [18] has as its system A. baumannii ATCC 19606 (Ab06). The experiment in a line: BacLight membrane permeability assay. Format: cell-based, Acinetobacter baumannii. The following applies: Ab06, versus positive control colistin at comparable MIC.
Assay [19] deals with tested A. baumannii strains. Put plainly: MIC, text summary over A. baumannii strains. Type of assay: cell-based, Acinetobacter baumannii. The gist of the method: as §1
Setting [20] is: Acinetobacter baumannii, ATCC19606, read-out: MIC Ab06.
Where [21] appears, read: Acinetobacter baumannii, ATCC19606.
The mark [22] stands for this setting: Staphylococcus aureus, ATCC33599|MRSA.

Values after ≈ are worked out from the molar mass of the structure shown. Where two headings read alike, the source gives them in different places.

What is called MIC is the lowest concentration found to suppress growth. For `O=C(O)c1ccc(-n2cc(/C=N/Nc3cccc(Br)c3)c(-c3ccc4ccccc4c3)n2)cc1` [Compound 17], the “MIC Ab06” value in [1] was “moderately inhibited the growth”. Also, the MIC came to 12.5 µg/mL (≈ 24.4 µM) in [1] (setting [20]); 3.12 µg/mL (≈ 6.11 µM) in assay [2]; 6.25 µg/mL (≈ 12.2 µM) in assay [3]; 6.25 µg/mL (≈ 12.2 µM) in [4]; 1.56 µg/mL (≈ 3.05 µM) in assay [5]; 6.25 µg/mL (≈ 12.2 µM) in [6]. Also, the MIC was 6.25 µg/mL (≈ 12.2 µM) in [7], 1.56 µg/mL (≈ 3.05 µM) in [8] and above 50 µg/mL in [9]. Moreover, the “MIC Ab47” value in assay [9] is reported as “did not inhibit the growth”. For the same compound, in assay [10], the “MIC Ab05” value was “did not inhibit the growth”.
As a reminder, the MBC is the lowest tested concentration that kills the bacteria rather than only halting them. `O=C(O)c1ccc(-n2cc(/C=N/Nc3ccc(Br)cc3)c(-c3ccc4ccccc4c3)n2)cc1` [Compound 18] displayed an MBC in assay [1] (setting [21]) of 12.5 µg/mL (≈ 24.4 µM). The MIC was 1.56 µg/mL (≈ 3.05 µM) in assay [1] (setting [21]); 1.56 µg/mL (≈ 3.05 µM) in assay [1] (setting [20]); 6.25 µg/mL (≈ 12.2 µM) in assay [2]; 6.25 µg/mL (≈ 12.2 µM) in assay [3]; 12.5 µg/mL (≈ 24.4 µM) in [4]; 3.12 µg/mL (≈ 6.11 µM) in [5]. Besides, the MIC in [6] stood at 12.5 µg/mL (≈ 24.4 µM); in assay [7], 12.5 µg/mL (≈ 24.4 µM); in [8], 0.78 µg/mL (≈ 1.53 µM); in assay [9] it was 6.25 µg/mL (≈ 12.2 µM). The “time kill effect” value in the assay on A. baumannii ATCC 19606 is reported as “bacteriostatic effect”. Moreover, the “increase in log10 cfu/mL of the bacterial population” value in the assay on A. baumannii ATCC 19606 (through 24 hours) is on record as at most 2 fold. The “MIC Ab47” value in assay [9] is recorded as “moderate growth inhibitor”. The “MIC Ab05” value in [10] is “moderate growth inhibitor”.
For `O=C(O)c1ccc(-n2cc(/C=N/Nc3cc(F)ccc3F)c(-c3ccc4ccccc4c3)n2)cc1` [Compound 19], the “membrane disruption activity, PI/SYTO-9 ratio” value in [11] is recorded as “more potent membrane disruption activity than vancomycin”. Besides, the MIC was above 50 µg/mL in assay [1] (setting [20]); 3.12 µg/mL (≈ 6.67 µM) in [2]; 1.56 µg/mL (≈ 3.33 µM) in [3]; 3.12 µg/mL (≈ 6.67 µM) in [4]; 1.56 µg/mL (≈ 3.33 µM) in assay [5]; 3.12 µg/mL (≈ 6.67 µM) in [6]. The MIC in assay [7] was 3.12 µg/mL (≈ 6.67 µM); in assay [8] it was 0.78 µg/mL (≈ 1.67 µM); in assay [9], above 50 µg/mL. Besides, in assay [12], the “inhibition of biofilm formation” value is listed as “most effective compound”. In [13], the “antimicrobial activity against the tested strains” value (“antimicrobial activity” below) is “enhanced activity against all the tested strains”. For the same compound, the “destruction of preformed biofilm” value in assay [14] is reported as “potent activity”. Besides, in [15], the “selectivity factor (IC50/MIC)” value is reported as at most 48.7.
As for `O=C(O)c1ccc(-n2cc(/C=N/Nc3ccc(Cl)cc3Cl)c(-c3ccc4ccccc4c3)n2)cc1` [Compound 20], in assay [11], the “membrane disruption activity, PI/SYTO-9 ratio” value is listed as “more potent membrane disruption activity than vancomycin”. The “MBC as multiple of the MIC” value in assay [16] (S. aureus ATCC 33599 (MRSA)) is on record as 8. Besides, the MBC in [16] (setting [22]) is 6.25 µg/mL (≈ 12.5 µM). Besides, the MIC in assay [16] (setting [22]) is 0.78 µg/mL (≈ 1.56 µM); in assay [1] (setting [20]) it was above 50 µg/mL; in assay [2] it was 3.12 µg/mL (≈ 6.23 µM); in assay [3] it was 3.12 µg/mL (≈ 6.23 µM); in [4], 3.12 µg/mL (≈ 6.23 µM); in assay [5], 0.78 µg/mL (≈ 1.56 µM). Also, the MIC in assay [6] is 3.12 µg/mL (≈ 6.23 µM); in [7], 6.25 µg/mL (≈ 12.5 µM); in [8], 0.78 µg/mL (≈ 1.56 µM); in [9], above 50 µg/mL. In addition, the “time kill effect” value in [17] (4xMIC, 24 hours at 35 °C) is listed as “mild bactericidal effect”; in assay [17] (8xMIC), “strongly bactericidal”. For the same compound, in assay [17] (8xMIC), the “time to kill all bacteria” value is at most 4 h. In addition, the “antimicrobial activity” value in assay [13] is on record as “enhanced activity against all the tested strains”. Further, in assay [15], the “selectivity factor (IC50/MIC)” value was at most 48.7.
Regarding `O=C(O)c1ccc(-n2cc(/C=N/Nc3ccc(F)c(Cl)c3)c(-c3ccc4ccccc4c3)n2)cc1` [Compound 22], the “membrane disruption activity, PI/SYTO-9 ratio” value in assay [11] is given as “more potent membrane disruption activity than vancomycin”. Besides, the MBC in assay [1] (setting [21]) amounted to 50 µg/mL (≈ 103 µM). For the same compound, the MIC in assay [1] (setting [21]) is 6.25 µg/mL (≈ 12.9 µM); in assay [1] (setting [20]) it was 6.25 µg/mL (≈ 12.9 µM); in [2], 6.25 µg/mL (≈ 12.9 µM); in assay [3] it was 3.12 µg/mL (≈ 6.44 µM); in assay [4], 3.12 µg/mL (≈ 6.44 µM); in [5], 1.56 µg/mL (≈ 3.22 µM). Besides, the MIC turned out to be 3.12 µg/mL (≈ 6.44 µM) in [6], 6.25 µg/mL (≈ 12.9 µM) in assay [7], 0.78 µg/mL (≈ 1.61 µM) in assay [8] and 12.5 µg/mL (≈ 25.8 µM) in assay [9]. In assay [13], the “antimicrobial activity” value was “potent inhibitors of tested Gram-positive strains”. In addition, in [18], the “membrane disrupting ability, PI/SYTO-9 ratio” value was “better membrane disrupting ability”. In assay [19], the “activity against A. baumannii strains” value is reported as “moderate growth inhibitor”.
With colistin [reference compound], in [1], the “MIC Ab06” value was determined as 3.125 µg/mL. This compound also came in with an MIC in [1] (A. baumannii ATCC 19606, Table 2) of 3.125 µg/mL. Further, the MBC in [1] (A. baumannii ATCC 19606, concentration killing 99.9% or greater) came out at 6.25 µg/mL. Further, in the assay with A. baumannii ATCC 19606, the “time to completely kill the starting population” value is at most 4 h and the “time kill effect” value is listed as “immediate bactericidal effect”. Also, the “MIC Ab47” value in [9] worked out at 1.56 µg/mL. In addition, the “MIC Ab05” value in assay [10] stood at 3.125 µg/mL.
